Test results reported in ChEMBL document CHEMBL4145683, “Total Synthesis and Structure-Activity Relationships Study of Odilorhabdins, a New Class of Peptides Showing Potent Antibacterial Activity” (J Med Chem, 2018).
Converted amounts (≈) assume the structure as drawn. The source made the active and inactive calls. The calls are words filed in the database; no cut-off is given here.

What was measured:
Klebsiella pneumoniae [1] = assay: Antimicrobial activity against Klebsiella pneumoniae ATCC 13883 infected in neutropenic mouse pulmonary infection model assessed as reduction in lung bacterial load at 80 mg/kg, sc dosed 1 hr post infection and measured 8 hrs post infection relative to untreated control; assay type: functional
Summary of the method: (§1)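 Mice were acclimatized for 5 days and made neutropenic with intraperitoneal cyclophosphamide (150 mg/kg on day 4, 100 mg/kg on day 1 pre-infection). They were infected intranasally with 2 × 10^6 CFU/mouse. At 1 h, a single SC dose was given in 10 mL/kg (6 mice/dose). […] A pretreatment group was sampled at 1 h. At 8 h, lungs were homogenized and plated on TSA for CFU. Analysis was one-way ANOVA with Dunnett's test vs vehicle.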

Klebsiella pneumoniae [2] = assay: Antimicrobial activity against Klebsiella pneumoniae ATCC 13883 infected in neutropenic mouse pulmonary infection model assessed as reduction in lung bacterial load at 40 mg/kg, sc dosed 1 hr post infection and measured 8 hrs post infection relative to untreated control; assay type: functional; summary of the method: as §1
Klebsiella pneumoniae [3] = assay: Antimicrobial activity against Klebsiella pneumoniae NCTC 13443 by broth microdilution method; assay type: functional
Summary of the method: (§2)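 Broth microdilution MIC per CLSI M07-A10, with inoculum prepared by direct colony suspension. Reference strains were from ATCC and NCTC.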

Klebsiella pneumoniae [4] = assay: Antimicrobial activity against Klebsiella pneumoniae NCTC 13438 by broth microdilution method; assay type: functional; summary of the method: as §2
Klebsiella pneumoniae [5] = assay: Antimicrobial activity against Klebsiella pneumoniae ATCC BAA-2472 by broth microdilution method; assay type: functional; summary of the method: as §2
Klebsiella pneumoniae [6] = assay: Antimicrobial activity against Klebsiella pneumoniae ATCC BAA-2146 by broth microdilution method; assay type: functional; summary of the method: as §2
Escherichia coli [7] = assay: Antimicrobial activity against Escherichia coli ATCC BAA-2340 by broth microdilution method; assay type: functional; summary of the method: as §2
Klebsiella pneumoniae [8] = assay: Antimicrobial activity against Klebsiella pneumoniae NCTC 13442 by broth microdilution method; assay type: functional
Summary of the method: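 CLSI broth microdilution with direct colony suspension inoculum, per CLSI M07-A10. Reference strain taken from the NCTC collection.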

Escherichia coli [9] = assay: Antimicrobial activity against Escherichia coli ATCC BAA-2452 by broth microdilution method; assay type: functional; summary of the method: as §2
Escherichia coli [10] = assay: Antimicrobial activity against Escherichia coli ATCC BAA-2469 by broth microdilution method; assay type: functional; summary of the method: as §2
Klebsiella pneumoniae [11] = assay: Antimicrobial activity against Klebsiella pneumoniae ATCC BAA-2473 by broth microdilution method; assay type: functional; summary of the method: as §2
Klebsiella pneumoniae [12] = assay: Antimicrobial activity against Klebsiella pneumoniae ATCC 43816 by broth microdilution method; assay type: functional; summary of the method: as §2
Escherichia coli [13] = assay: microbe, parasite or virus in culture; details: ATCC 25922
Klebsiella pneumoniae [14] = assay: Antimicrobial activity against Klebsiella pneumoniae ATCC 13883 by broth microdilution method; assay type: functional; summary of the method: as §2
Klebsiella pneumoniae [15] = assay: Antimicrobial activity against Klebsiella pneumoniae NCTC 13439 by broth microdilution method; assay type: functional; summary of the method: as §2
Enterobacter cloacae = assay: Antimicrobial activity against Enterobacter cloacae ATCC BAA-2468 by broth microdilution method; assay type: functional
Klebsiella pneumoniae [16] = assay: Antimicrobial activity against Klebsiella pneumoniae ATCC BAA-1905 by broth microdilution method; assay type: functional; summary of the method: as §2
Klebsiella pneumoniae [17] = assay: Antimicrobial activity against Klebsiella pneumoniae ATCC BAA-1904 by broth microdilution method; assay type: functional; summary of the method: as §2
[18] = Inhibition of mammalian protein synthesis in rabbit reticulocyte lysate system incubated for 1 hr by mammalian cell-free transcription-translation assay; set-up: species or system Oryctolagus cuniculus
[19] = system: mammalian protein synthesis; assay: Selectivity index, ratio of IC50 for inhibition of mammalian protein synthesis in rabbit reticulocyte lysate system incubated for 1 hr by mammalian cell-free transcription-translation assay to IC50 for Inhibition of bacterial protein synthesis in cell-free Escherichia coli; assay type: toxicity
Escherichia coli [20] = assay: Inhibition of bacterial protein synthesis in cell-free Escherichia coli incubated for 1 hr and measured for every 20 mins by bacterial cell-free transcription-translation assay; assay type: functional; details: Escherichia coli
Summary of the method: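 E. coli cell-free coupled transcription-translation used a GFP gene in pEXP5-CT as template, started with 1 μg plasmid in 50 μL reactions. Feed buffer was added at 30 min, with incubation at 30 °C. Fluorescence (ex 475/em 520 nm) was read every 20 min. IC50 was taken at 1 h after feed addition from a four-parameter log(inhibitor)–response fit. Duplicates.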

Klebsiella pneumoniae [21] = assay: Antimicrobial activity against Klebsiella pneumoniae ATCC 13883 infected in neutropenic mouse pulmonary infection model assessed as reduction in lung bacterial load at 30 mg/kg, iv dosed 1 hr post infection and measured 8 hrs post infection relative to untreated control; assay type: functional, organism-based
Summary of the method: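 Neutropenia induced by intraperitoneal cyclophosphamide (150 mg/kg day 4, 100 mg/kg day 1 before infection); intranasal infection at 2 × 10^6 CFU/mouse. Single iv dose at 10 mL/kg given 1 h post-infection. An untreated group was sacrificed at 1 h for baseline burden. At 8 h, lungs were homogenized, serially diluted and plated on TSA for CFU. Comparison versus vehicle by one-way ANOVA with Dunnett's test.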

[22] = Klebsiella pneumoniae, ATCC 43816, read-out: MIC

**Q.** Which Activity (Klebsiella pneumoniae [1]) does the source give for `C[C@H](NC(=O)[C@@H](NC(=O)[C@@H](N)CCCCN)[C@@H](O)CN)C(=O)NCC(=O)N[C@H](CCCN)C(=O)N1CCC[C@H]1C(=O)N[C@@H](Cc1cnc[nH]1)C(=O)N[C@@H](CCCCN)C(=O)N/C(=C\CCNC(=N)N)C(=O)O.Cl` here?
**A.** 3 log10CFU/ml

**Q.** What about the Activity (Klebsiella pneumoniae [2]) of the same compound?
**A.** 2 log10CFU/ml

**Q.** Which MIC (Klebsiella pneumoniae [3]) does the source give for `CO/N=C(\C(=O)N[C@@H]1C(=O)N2C(C(=O)O)=C(CSc3nc(=O)c(O)nn3C)CS[C@H]12)c1csc(N)n1` [CEFTRIAXONE] here?
**A.** > 64 µg/mL

**Q.** And the MIC (Klebsiella pneumoniae [4])?
**A.** > 64 µg/mL

**Q.** What about the MIC (Klebsiella pneumoniae [5]) of the same compound?
**A.** > 64 µg/mL

**Q.** What about the MIC (Klebsiella pneumoniae [6]) of the same compound?
**A.** > 64 µg/mL

**Q.** What about the MIC (Escherichia coli [7]) of the same compound?
**A.** > 64 µg/mL

**Q.** What about the MIC (Klebsiella pneumoniae [8]) of the same compound?
**A.** 8 µg/mL (≈ 14.4 µM)

**Q.** And the MIC (Escherichia coli [9])?
**A.** > 64 µg/mL

**Q.** What about the MIC (Escherichia coli [10]) of the same compound?
**A.** > 64 µg/mL

**Q.** What about the MIC (Klebsiella pneumoniae [11]) of the same compound?
**A.** > 64 µg/mL

**Q.** And the MIC (Klebsiella pneumoniae [12]; [22])?
**A.** ≤ 0.125 µg/mL

**Q.** What about the MIC (Escherichia coli [13]) of the same compound?
**A.** < 0.25 µg/mL

**Q.** And the MIC (Klebsiella pneumoniae [14])?
**A.** < 0.25 µg/mL

**Q.** What about the MIC (Klebsiella pneumoniae [15]) of the same compound?
**A.** > 64 µg/mL

**Q.** And the MIC (Enterobacter cloacae)?
**A.** > 64 µg/mL

**Q.** What about the MIC (Klebsiella pneumoniae [16]) of the same compound?
**A.** > 64 µg/mL

**Q.** What about the MIC (Klebsiella pneumoniae [17]) of the same compound?
**A.** > 64 µg/mL

**Q.** Which MIC (Klebsiella pneumoniae [3]) does the source give for `N=C(N)NCC/C=C(\NC(=O)[C@H](CCCCN)NC(=O)[C@H](Cc1cnc[nH]1)NC(=O)[C@@H]1CCCN1C(=O)[C@@H](CCCN)NC(=O)CNC(=O)[C@@H](NC(=O)[C@@H](NC(=O)[C@@H](N)CCCCN)[C@@H](O)CN)[C@@H](O)CN)C(=O)N[C@@H](CCCCN)C(=O)NCCCCN` here?
**A.** 4 µg/mL (≈ 3.16 µM)

**Q.** What about the MIC (Klebsiella pneumoniae [4]) of the same compound?
**A.** 4 µg/mL (≈ 3.16 µM)

**Q.** And the IC50 [18]?
**A.** 10.3 µM

**Q.** What about the MIC (Klebsiella pneumoniae [5]) of the same compound?
**A.** 4 µg/mL (≈ 3.16 µM)

**Q.** What about the MIC (Klebsiella pneumoniae [6]) of the same compound?
**A.** 2 µg/mL (≈ 1.58 µM)

**Q.** And the MIC (Escherichia coli [7])?
**A.** 8 µg/mL (≈ 6.33 µM)

**Q.** What about the MIC (Klebsiella pneumoniae [8]) of the same compound?
**A.** 8 µg/mL (≈ 6.33 µM)

**Q.** What about the MIC (Escherichia coli [9]) of the same compound?
**A.** 8 µg/mL (≈ 6.33 µM)

**Q.** What about the MIC (Escherichia coli [10]) of the same compound?
**A.** 4 µg/mL (≈ 3.16 µM)

**Q.** And the selectivity ratio at 1 h [19]?
**A.** 16

**Q.** And the MIC (Klebsiella pneumoniae [11])?
**A.** 4 µg/mL (≈ 3.16 µM)

**Q.** And the IC50 (Escherichia coli [20])?
**A.** 0.63 µM

**Q.** And the MIC (Klebsiella pneumoniae [12])?
**A.** 4 µg/mL (≈ 3.16 µM)

**Q.** What about the MIC (Klebsiella pneumoniae [12]; [22]) of the same compound?
**A.** 4 µg/mL (≈ 3.16 µM)

**Q.** And the MIC (Escherichia coli [13])?
**A.** 8 µg/mL (≈ 6.33 µM)

**Q.** What about the MIC (Klebsiella pneumoniae [14]) of the same compound?
**A.** 4 µg/mL (≈ 3.16 µM)

**Q.** And the MIC (Klebsiella pneumoniae [15])?
**A.** 2 µg/mL (≈ 1.58 µM)

**Q.** What about the MIC (Enterobacter cloacae) of the same compound?
**A.** 4 µg/mL (≈ 3.16 µM)

**Q.** What about the MIC (Klebsiella pneumoniae [16]) of the same compound?
**A.** 4 µg/mL (≈ 3.16 µM)

**Q.** What about the MIC (Klebsiella pneumoniae [17]) of the same compound?
**A.** 2 µg/mL (≈ 1.58 µM)

**Q.** What does the source list for `C[C@@H](O)[C@H]1C(=O)N2C(C(=O)O)=C(SCCNC=N)C[C@H]12` [IMIPENEM ANHYDROUS]?
**A.** MIC (Klebsiella pneumoniae [3]): > 64 µg/mL; MIC (Klebsiella pneumoniae [4]): > 64 µg/mL; MIC (Klebsiella pneumoniae [5]): > 64 µg/mL; MIC (Klebsiella pneumoniae [6]): > 64 µg/mL; MIC (Escherichia coli [7]): 32 µg/mL (≈ 107 µM); MIC (Klebsiella pneumoniae [8]): > 64 µg/mL; MIC (Escherichia coli [9]): > 64 µg/mL; MIC (Escherichia coli [10]): > 64 µg/mL; MIC (Klebsiella pneumoniae [11]): > 64 µg/mL; MIC (Klebsiella pneumoniae [12]; [22]): 1 µg/mL (≈ 3.34 µM); MIC (Escherichia coli [13]): 0.5 µg/mL (≈ 1.67 µM); MIC (Klebsiella pneumoniae [14]): 2 µg/mL (≈ 6.68 µM); MIC (Klebsiella pneumoniae [15]): 64 µg/mL (≈ 214 µM); MIC (Enterobacter cloacae): > 64 µg/mL; MIC (Klebsiella pneumoniae [16]): > 64 µg/mL; MIC (Klebsiella pneumoniae [17]): 64 µg/mL (≈ 214 µM)

**Q.** Which results are given for `O=C(O)c1cn(C2CC2)c2cc(N3CCNCC3)c(F)cc2c1=O` [CIPROFLOXACIN]?
**A.** MIC (Klebsiella pneumoniae [3]): > 64 µg/mL; MIC (Klebsiella pneumoniae [4]): > 64 µg/mL; MIC (Klebsiella pneumoniae [5]): > 64 µg/mL; MIC (Klebsiella pneumoniae [6]): > 64 µg/mL; MIC (Escherichia coli [7]): > 64 µg/mL; MIC (Klebsiella pneumoniae [8]): 8 µg/mL (≈ 24.1 µM); MIC (Escherichia coli [9]): < 0.125 µg/mL; MIC (Escherichia coli [10]): > 64 µg/mL; MIC (Klebsiella pneumoniae [11]): > 64 µg/mL; MIC (Klebsiella pneumoniae [12]; [22]): ≤ 0.125 µg/mL; MIC (Escherichia coli [13]): < 0.25 µg/mL; MIC (Klebsiella pneumoniae [14]): 0.5 µg/mL (≈ 1.51 µM); MIC (Klebsiella pneumoniae [15]): 32 µg/mL (≈ 96.6 µM); MIC (Klebsiella pneumoniae [16]): > 64 µg/mL; Activity (Klebsiella pneumoniae [21]): Active; MIC (Klebsiella pneumoniae [17]): 0.5 µg/mL (≈ 1.51 µM)

**Q.** For `C[C@H](NC(=O)[C@@H](N)CCCCN)C(=O)N[C@H](C(=O)NCC(=O)N[C@H](CCCN)C(=O)N1CCC[C@H]1C(=O)N[C@@H](Cc1cnc[nH]1)C(=O)N[C@@H](CCCCN)C(=O)N/C(=C\CCNC(=N)N)C(=O)N[C@@H](CCCCN)C(=O)NCCCCN)[C@@H](O)CN`, which IC50 (Escherichia coli [20]) is on record?
**A.** 4.5 µM

**Q.** And the MIC (Klebsiella pneumoniae [12]; [22])?
**A.** > 64 µg/mL

**Q.** What about the MIC (Escherichia coli [13]) of the same compound?
**A.** > 64 µg/mL
